Experimental findings from ChEMBL document CHEMBL2146361, “Identification of novel α7 nicotinic receptor ligands by in silico screening against the crystal structure of a chimeric α7 receptor ligand binding domain” (Bioorg Med Chem, 2012) are described below.

Each structure is given as a SMILES string.

Sequence of Neuronal acetylcholine receptor subunit alpha-7 (P36544 23-502 limits assumed): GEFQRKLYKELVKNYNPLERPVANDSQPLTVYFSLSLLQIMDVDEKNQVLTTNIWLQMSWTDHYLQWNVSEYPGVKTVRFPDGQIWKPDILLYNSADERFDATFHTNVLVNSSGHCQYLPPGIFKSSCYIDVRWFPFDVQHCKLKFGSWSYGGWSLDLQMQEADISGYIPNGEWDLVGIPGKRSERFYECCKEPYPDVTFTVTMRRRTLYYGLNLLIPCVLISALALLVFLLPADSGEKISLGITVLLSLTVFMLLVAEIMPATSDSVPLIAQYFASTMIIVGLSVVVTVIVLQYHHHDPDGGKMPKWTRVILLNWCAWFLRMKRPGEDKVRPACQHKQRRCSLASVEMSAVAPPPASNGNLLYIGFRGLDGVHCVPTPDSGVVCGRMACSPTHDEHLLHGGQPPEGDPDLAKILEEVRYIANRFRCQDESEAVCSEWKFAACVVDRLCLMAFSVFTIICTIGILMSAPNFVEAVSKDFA

This test concerns the target Neuronal acetylcholine receptor subunit alpha-7 (Homo sapiens, UniProt P36544). Description: Displacement of [3H]epibatidine from chimeric human alpha7-5-HT3A receptor expressed in HEK293 cells after 2 hrs by scintillation counter analysis. In kind it is cell-based. A digest of the protocol: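 HEK293 cells grown in DMEM:F12 with 10% fetal calf serum at 37 °C, 7% CO₂, transiently transfected (PEI) and harvested after 2–3 days. 50 μg membranes incubated in 10 mM HEPES pH 7.4 with 3 nM [³H]epibatidine, ≥2 h at 4 °C, 10-point competition; non-specific binding with 3 mM (−)-nicotine.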
(In a radioligand displacement assay an active substance lowers the binding of a labelled ligand.)
On to `CN1CCc2[nH]c3ccccc3c2C1`, for which the pKi was 5.2.
Same read-out and setting: the figure for `CC1CC2(CCCCCC2)NCc2ccccc21` (configuration not stated) is 5.1.
Consider `COc1cc2c(cc1OC)C1CC(c3ccccc3)CCN1CC2` (configuration not stated), for which the negative logarithm of the Ki (pKi) amounted to 5.8.
In turn, `CC1/C(=N/O)CC(c2ccccc2)N(C)C1c1ccccc1` (configuration not stated) showed a pKi of 5.3.
`c1ccc(C2CN3CCC2CC3)cc1` (configuration not stated) showed a Ki of 200 nM and a negative-log Ki (pKi) of 6.7.
For the molecule `CC1CCN2CCc3c([nH]c4ccccc34)C2C1` (configuration not stated), the Ki worked out at 400 nM and the pKi came out at 6.4.
`CC1C(c2ccccc2)NC(c2ccccc2)C(C)C1(C)O` (configuration not stated) registered a pKi of 5.4.
`CC1CCN(CC(O)COc2ccc(-c3ccccc3)cc2)CC1` (configuration not stated) showed a pKi of 5.7.
`Clc1ccc(C2CC3CCC2N3)cn1` (configuration not stated) [EPIBATIDINE]: the pKd is on record as 8.2.
`N#CCOCC(O)C[n+]1ccccc1` (configuration not stated) yielded a pKi of 5.6.

By pKi is commonly meant the Ki on a negative log10 scale, so that one unit is a factor of ten. A high value points to a low Ki. Usually Ki stands for the dissociation constant of the complex between target and ligand, obtained from inhibition or displacement. The low end stands for a stronger hold on the target, the high end for a looser hold on the target. What is called pKd is −log10 of the Kd, conventionally taken in molar units. The low end stands for a large Kd, the high end for a small Kd.
